# Screens: PubChem BioAssay, Johns Hopkins Ion Channel Center
# TRPC4 PAM: positive allosteric modulators of TRPC4, primary screen, cell-based, mouse TRPC4beta, HEK293 mu-opioid, Fluo-4 calcium | DAMGO EC20, Fluo-4 Ca2+ flux; hits give high values | B-score at 10 µM | 310,000 tested, 0.42% active;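 active = B-score of calcium response area above 5 SD of library B-scores, with initial fluorescence ratio within 5 SD of library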;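 note: B-score of integrated fluorescence ratio over time as area under calcium response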
# Target sequence (Q9QUQ5 whole entry, looked up): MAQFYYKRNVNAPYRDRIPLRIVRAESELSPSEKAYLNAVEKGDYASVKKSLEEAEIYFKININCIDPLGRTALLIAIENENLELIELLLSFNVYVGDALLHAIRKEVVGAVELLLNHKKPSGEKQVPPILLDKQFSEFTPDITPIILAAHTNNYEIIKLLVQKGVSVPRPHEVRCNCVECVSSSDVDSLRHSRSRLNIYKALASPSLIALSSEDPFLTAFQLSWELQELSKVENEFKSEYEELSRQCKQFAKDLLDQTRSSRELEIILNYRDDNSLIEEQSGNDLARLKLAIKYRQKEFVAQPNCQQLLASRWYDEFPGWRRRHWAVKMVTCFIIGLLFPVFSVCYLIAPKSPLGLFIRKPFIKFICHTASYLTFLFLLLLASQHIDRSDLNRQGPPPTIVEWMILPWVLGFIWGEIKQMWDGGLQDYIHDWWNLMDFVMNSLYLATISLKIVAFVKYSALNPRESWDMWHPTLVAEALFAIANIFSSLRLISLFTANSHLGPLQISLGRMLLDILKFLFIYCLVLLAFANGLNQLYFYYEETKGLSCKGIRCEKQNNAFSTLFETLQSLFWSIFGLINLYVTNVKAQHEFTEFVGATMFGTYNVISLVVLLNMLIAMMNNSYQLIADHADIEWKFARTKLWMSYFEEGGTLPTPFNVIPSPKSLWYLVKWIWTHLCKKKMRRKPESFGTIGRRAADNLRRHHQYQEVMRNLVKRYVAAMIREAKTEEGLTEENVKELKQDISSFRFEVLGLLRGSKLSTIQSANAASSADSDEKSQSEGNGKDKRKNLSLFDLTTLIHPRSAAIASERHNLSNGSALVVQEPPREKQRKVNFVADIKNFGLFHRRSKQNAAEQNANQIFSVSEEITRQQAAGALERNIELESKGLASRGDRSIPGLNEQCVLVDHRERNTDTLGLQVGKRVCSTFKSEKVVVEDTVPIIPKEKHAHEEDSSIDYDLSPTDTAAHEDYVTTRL
# TRPC6 act: mouse TRPC6 channel activators, primary screen, cell-based, HEK293, membrane potential dye; HEK293-TRPC6 membrane potential dye fluorescence; hits give high values; B-score at 10 µM; 310,000 tested, 0.13% active; AID 2550, 2010;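 active = B-score of the integrated fluorescence ratio above library mean plus 3 SD, and starting fluorescence ratio within library mean plus 5 SD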;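 note: higher score means more depolarization so channel activation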
# TRPC4 act: activators of mouse TRPC4 channel, primary screen, Fluo4 calcium, HEK293 TRPC4beta/mu-opioid cells; Short transient receptor potential channel 4 (Mus musculus), Q9QUQ5; Fluo4 calcium fluorescence; hits give high values; 310,000 tested, 0.49% active; B-score at 10 µM;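 active = B-score above 5 SD of library B-scores, and initial fluorescence ratio not above library mean plus 5 SD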;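 note: positive B-score marks a calcium rise read as TRPC4 activation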
#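 System – HEK293 cells stably co-expressing mouse TRPC4beta and mu-opioid receptor · Signal – Fluo4 calcium-sensitive dye fluorescence, kinetic, 1 Hz baseline · Benchmarks – buffer (low) and maximal DAMGO (high) · Read-out – B score of integrated fluorescence ratio per well · Incubation – dye loading 45 min room temperature, 110 s kinetic read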
# TRPC4 block: inhibitors of mouse TRPC4 channel, primary screen, Fluo4 calcium, HEK293 TRPC4beta/mu-opioid cells. 300,000 tested, 0.39% active. Short transient receptor potential channel 4 (Mus musculus), Q9QUQ5. B-score at 10 µM. DAMGO-evoked Fluo4 calcium flux; hits give low values;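 active = B-score over 3 SD under the library average, no early fluorescence shift, positive overall ratio signal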
#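 Material: HEK293 cells with stable TRPC4beta plus mu-opioid receptor expression; probe or stimulus: DAMGO in two steps, submaximal then maximal; technique: Fluo4 calcium fluorescence by kinetic imaging, 5 s 1 Hz baseline; measure: integrated fluorescence ratio relative to baseline, converted to per-well B score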
# TRPC6 inh: mouse TRPC6 channel inhibitors, primary screen, cell-based, HEK293, membrane potential dye. Short transient receptor potential channel 6 (Mus musculus), Q61143. ACh-evoked depolarization; hits give low values. B-score at 10 µM. 310,000 tested, 1.1% active. AID 2553, 2010;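 active = B-score under library mean minus 3 SD, initial fluorescence not abnormally high, positive integrated signal ratio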;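 note: B-score derived from integrated fluorescence ratio over the kinetic read; more negative B-score means stronger inhibition of depolarization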
# TRPC4 sel inh 2: mouse TRPC4 off-target activity of TRPC6 inhibitors, second screen | shares compounds with TRPC6 inh | HEK293 TRPC4/MOR, membrane potential dye fluorescence; channel activated by saturating DAMGO dose | inhibition, % at 10 µM | 920 tested, 42% active | AID 2776;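 active = compounds whose fluorescence signal differed from control wells by over 3 SD, either direction, in both duplicate plates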
# TRPC4 spec: mouse TRPC4 modulation by TRPC6 hits, confirmation, selectivity assay for TRPC6 inhibitor project, cell-based, HEK293 TRPC4/mu-opioid, membrane potential dye; activity change, negative = inhibition, % at 10 µM; shares compounds with TRPC6 inh; 920 tested, 61% active; membrane potential fluorescence;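 active = rise or fall in signal beyond 3 SD of buffer-only wells in both replicate plates, either sign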;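 note: integrated kinetic ratio of fluorescence range over baseline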
# HEK293 MPD ctr 2-1: nonspecific membrane potential effects, parental HEK293, confirmation, counter-screen for TRPC6 inhibitor project, cell-based, second counter screen | shares compounds with TRPC6 inh | parental HEK293 membrane potential dye fluorescence; maximal acetylcholine challenge after compound addition | signal change vs control, % at 10 µM | 920 tested, 31% active;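 active = membrane potential signal moving either way by over 3 SD of the maximum-effect control, in both duplicate plates, meaning non-specific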
# HEK293 MPD ctr-1: membrane potential modulation in parental HEK293, confirmation, counter-screen for TRPC6 inhibitor project, cell-based; shares compounds with TRPC6 inh; parental HEK293 membrane potential dye fluorescence; membrane potential signal change, % at 10 µM; 920 tested, 60% active; AID 2780, 2010;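 active = membrane potential signal shifting up or down by more than 3 SD of buffer-only wells, on both duplicate plates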
# HEK293 MPD ctr-2: parental HEK293 membrane potential modulation, confirmation, counter-screen for TRPC6 modulator project, cell-based | membrane potential dye fluorescence | 2,400 tested, 51% active | AID 488924, 2010 | shares compounds with TRPC6 inh | membrane potential signal change, % at 10 µM;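 active = membrane potential signal moves up or down beyond 5 SD from buffer-only wells, on both duplicate plates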
# HEK293 MPD ctr 2-2: parental HEK293 nonspecific activity of TRPC6 modulators, second screen | shares compounds with TRPC6 inh | membrane potential dye fluorescence; after compound, maximal acetylcholine stimulation | inhibition, % at 10 µM | 2,400 tested, 14% active;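 active = membrane potential signal drops by more than 5 SD from the mean control signal, in both duplicate plates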;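 note: plate controls were acetylcholine ECmax control wells for no effect and buffer only wells for full effect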
# TRPC4/MOR mod: TRPC4 modulation by TRPC6 hit compounds, confirmation, selectivity assay for TRPC6 modulator project, cell-based, HEK293 TRPC4/mu-opioid, membrane potential dye, mouse; shares compounds with TRPC6 inh; membrane potential fluorescence; percent change from control (negative = decrease, positive = increase), % at 10 µM; 2,400 tested, 69% active;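 active = membrane potential signal moved up or down beyond 5 SD of buffer control wells, in both duplicate plates, actives on both sides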;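 note: plate controls were assay buffer wells for no effect and DAMGO maximal-effect wells for full effect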
# TRPC4/MOR inh 2: second check of whether TRPC6 modulators also affect mouse TRPC4. shares compounds with TRPC6 inh. HEK293 TRPC4/mu-opioid, membrane potential dye fluorescence; stimulated with maximal-effect DAMGO. inhibition, % at 10 µM. 2,400 tested, 55% active. AID 488928;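 active = drop in membrane potential signal beyond 5 SD of the control wells in both duplicate plates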;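 note: TRPC4 counter screen for TRPC6 hits run under conditions tuned for TRPC6 not TRPC4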
# TRPC6 block conf: mouse TRPC6 channel inhibitors, confirmation, HEK293 cells, membrane potential dye, duplicate; shares compounds with TRPC6 inh; 3,300 tested, 43% active; inhibition, % at 10 µM; ACh-evoked depolarization;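 active = fluorescence ratio falls more than 5 SD below the full-stimulation control mean, in both duplicate runs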;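 note: integrated fluorescence ratio of peak minus minimum over baseline after agonist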
# TRPC6 act confirm: mouse TRPC6 channel activators, confirmation, HEK293 cells, membrane potential dye, duplicate; shares compounds with TRPC6 inh; HEK293-TRPC6 membrane potential dye fluorescence, FDSS; activation, % at 10 µM; 2,800 tested, 11% active; AID 488961, 2010;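 active = ratio signal rise beyond 5 SD above unstimulated control wells' mean, seen in both duplicate runs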;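 note: plate controls were buffer EC0 wells for no effect and acetylcholine ECmax response for full effect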
# * hit, by the source's call; i = inactive; · = no result shown. A selection: hits, their analogues and other compounds. The true share with any hit is near 2.3%.
SMILES,TRPC4 PAM,TRPC6 act,TRPC4 act,TRPC4 block,TRPC6 inh,HEK293 MPD ctr-2,HEK293 MPD ctr 2-2,TRPC4/MOR mod,TRPC4/MOR inh 2,TRPC6 block conf,TRPC6 act confirm,others
Cc1cc(C)n(-c2nc(NCCCN(C)C)c3c4c(sc3n2)COC(C)(C)C4)n1,i,i,i,i,-7.6*,·,·,·,·,i,i,TRPC4 sel inh 2=i;TRPC4 spec=-11%*;HEK293 MPD ctr 2-1=i;HEK293 MPD ctr-1=-188%*
CCC(C(=O)Nc1ccc2c(c1)OCCO2)n1c(=O)[nH]c2ccccc2c1=O (stereo unspecified),i,i,i,i,i,·,·,·,·,·,·,
O=C(Nc1ccccc1C(=O)NCCCN1CCOCC1)c1ccc(Cl)cc1,i,i,i,i,i,·,·,·,·,·,·,
O=C(NCC(=O)N(c1ccc2c(c1)OCCO2)C(C(=O)NC1CCCC1)c1ccco1)c1ccco1 (stereo unspecified),i,i,i,i,-7.7*,·,·,·,·,62%*,·,TRPC4 sel inh 2=i;TRPC4 spec=1.1%*;HEK293 MPD ctr 2-1=i;HEK293 MPD ctr-1=0.7%*
CCCCN(CCCC)CCCNC(=O)C12CN(Cc3ccccc3)CC1C(c1cccc([N+](=O)[O-])c1)=NO2 (stereo unspecified),i,i,i,i,-7.5*,·,·,·,·,i,i,TRPC4 sel inh 2=60%*;TRPC4 spec=i;HEK293 MPD ctr 2-1=i;HEK293 MPD ctr-1=i
COc1cc(OC)cc(C(=O)Nc2ccc3c(c2)CCCN3C(=O)c2cccs2)c1,i,i,i,i,i,·,·,·,·,·,·,
COC(=O)c1ccc(CN2CCC(Oc3ccc(C(=O)N4CCCCC4)cc3)CC2)cc1,i,i,i,i,-5.7*,140%*,i,15%*,i,46%*,·,
O=C(Nc1ccc2oc(=O)ccc2c1)c1cc2ccccc2o1,i,i,i,i,i,·,·,·,·,·,·,
CC1CCc2c(sc3ncnc(SC(C)C(=O)NCC4CCCO4)c23)C1 (stereo unspecified),i,i,i,i,i,·,·,·,·,·,·,
CCOC(=O)C1CCCN(C(=O)c2cnn3c(C(F)F)cc(-c4ccc(C)cc4)nc23)C1 (stereo unspecified),i,i,i,i,-6.2*,156%*,i,37%*,i,i,·,
O=C(NNC(=O)c1cccs1)c1ccc(Cl)nc1,i,i,i,i,i,·,·,·,·,·,·,
Cc1ccc(/C(C#N)=C\c2ccc(N3CCOCC3)o2)cc1,i,27*,i,i,i,420%*,i,98%*,i,i,115%*,
COc1ccc(C2CC23N=C(c2ccccc2)OC3=O)cc1 (stereo unspecified),i,i,i,i,i,·,·,·,·,·,·,
O=C(Nc1cccc(CNCCc2c[nH]c3ccccc23)c1)c1ccccc1Cl,i,i,i,i,-6.5*,i,i,-15%*,80%*,55%*,i,
O=C(CN1CCN(S(=O)(=O)c2ccccc2)CC1)NCCc1ccccc1,i,i,i,i,i,·,·,·,·,·,·,
CCOc1cccc2sc(N(CCCN(C)C)C(=O)c3ccc(S(=O)(=O)N4CCc5ccccc5C4)cc3)nc12,i,i,i,i,i,·,·,·,·,·,·,
O=C(NCC1CCN(c2ccc(S(=O)(=O)N3CCOCC3)cc2)CC1)c1ccc(Cl)cc1,i,i,i,i,-5.5*,i,i,i,i,52%*,i,
O=C(c1ccccc1Cc1ccccc1)N1CCN(S(=O)(=O)c2ccccc2[N+](=O)[O-])CC1,i,i,i,i,i,·,·,·,·,·,·,
Cc1ccc(C)c(N(CC(=O)NC2CCCC2)C(=O)c2oc(C(C)(C)C)cc2C)c1,i,i,i,i,i,·,·,·,·,·,·,
O=C(CSC(=S)N1CCOCC1)Nc1ncc2c(n1)CC(c1ccco1)CC2=O (stereo unspecified),i,i,i,i,i,·,·,·,·,·,·,
CN(C)S(=O)(=O)c1cccc(NC(=S)NN=C(Cc2ccccc2)Cc2ccccc2)c1,i,i,i,i,i,·,·,·,·,·,·,
N#Cc1nc(-c2cccc3ccccc23)oc1NCCN1CCCCC1,i,i,i,i,-7.6*,·,·,·,·,i,i,TRPC4 sel inh 2=i;TRPC4 spec=i;HEK293 MPD ctr 2-1=i;HEK293 MPD ctr-1=i
CCOc1ccc(-c2nnc(-c3ccncc3)o2)cc1OCC,i,i,i,i,-5.5*,-173%*,i,-36%*,32%*,i,i,
O=C(NC(=S)Nc1ccccc1)c1ccc(Br)o1,i,i,i,i,i,·,·,·,·,·,·,
COc1ccc(C(CNC(=O)c2cccc(S(=O)(=O)Nc3ccc(C)cc3)c2)N2CCCCC2)cc1 (stereo unspecified),i,i,i,i,i,·,·,·,·,·,·,
